Assay results: ChEMBL document CHEMBL4020844, “Regio- and Stereospecific Synthesis of Oridonin D-Ring Aziridinated Analogues for the Treatment of Triple-Negative Breast Cancer via Mediated Irreversible Covalent Warheads” (J Med Chem, 2018)
Active and inactive are the calls of the source. The calls are words filed in the database; no cut-off is given here.

Legend:
MDA-MB-231 [1] = experiment: Induction of apoptosis in human MDA-MB-231 cells assessed as live cells at 20 uM after 48 hrs by Annexin V-FITC/propidium iodide staining based flow cytometry (reference value: 90.35%); assay type: functional
MDA-MB-231 [2] = experiment: Inhibition of colony formation in human MDA-MB-231 cells after 2 weeks by crystal violet staining based assay; assay type: functional, cell-based
Method in brief: (§1)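 Cells were seeded at 600 per well (MDA-MB-231) or 800 per well (MDA-MB-468, SK-BR3, MCF-7). After 24 h they were exposed to 1, 5, 10, 15 or 20 μM, or DMSO, with medium plus compound renewed every 72 h for 2 weeks. Wells were PBS-washed, stained with 0.01% crystal violet for 10 min, washed, dried and photographed.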

MDA-MB-231 [3] = experiment: Induction of apoptosis in human MDA-MB-231 cells assessed as dead cells at 20 uM after 48 hrs by Annexin V-FITC/propidium iodide staining based flow cytometry (reference value: 1.5%); assay type: functional
MDA-MB-231 [4] = experiment: Induction of apoptosis in human MDA-MB-231 cells assessed as live cells at 5 uM after 48 hrs by Annexin V-FITC/propidium iodide staining based flow cytometry (reference value: 90.35%); assay type: functional
MDA-MB-231 [5] = experiment: Induction of apoptosis in human MDA-MB-231 cells assessed as live cells at 15 uM after 48 hrs by Annexin V-FITC/propidium iodide staining based flow cytometry (reference value: 90.35%); assay type: functional
MDA-MB-468 [6] = experiment: Inhibition of colony formation in human MDA-MB-468 cells after 2 weeks by crystal violet staining based assay; assay type: functional, cell-based; method in brief: as §1
MDA-MB-231 [7] = experiment: Induction of apoptosis in human MDA-MB-231 cells assessed as late apoptotic cells at 1 uM after 48 hrs by Annexin V-FITC/propidium iodide staining based flow cytometry (reference value: 6.3%); assay type: functional
MDA-MB-231 [8] = experiment: Induction of apoptosis in human MDA-MB-231 cells assessed as late apoptotic cells at 5 uM after 48 hrs by Annexin V-FITC/propidium iodide staining based flow cytometry (reference value: 6.3%); assay type: functional
MDA-MB-231 [9] = experiment: Antiproliferative activity against human MDA-MB-231 cells after 72 hrs by MTT assay; assay type: functional, cell-based
Method in brief: (§2)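 MTT proliferation assay. Cells were seeded at 1 × 10^4 per well and exposed to DMSO or compound at 0.1, 0.33, 1.0, 3.3 and 10 μM for 72 h. MTT reagent was added, and OD at 560 nm was read after 1 h at 37°C. Each concentration was tested in quadruplicate wells.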

MDA-MB-231 [10] = experiment: Induction of apoptosis in human MDA-MB-231 cells assessed as dead cells at 1 uM after 48 hrs by Annexin V-FITC/propidium iodide staining based flow cytometry (reference value: 1.5%); assay type: functional
MDA-MB-231 [11] = experiment: Induction of apoptosis in human MDA-MB-231 cells assessed as early apoptotic cells at 1 uM after 48 hrs by Annexin V-FITC/propidium iodide staining based flow cytometry (reference value: 1.85%); assay type: functional
MCF-10A = experiment: Antiproliferative activity against human MCF10A cells up to 100 uM after 48 hrs by MTT assay
MDA-MB-468 [12] = experiment: Antiproliferative activity against human MDA-MB-468 cells after 72 hrs by MTT assay; assay type: functional, cell-based; method in brief: as §2
MDA-MB-231 [13] = experiment: Induction of apoptosis in human MDA-MB-231 cells assessed as upregulation of cleaved PARP after 48 hrs by Western blot analysis; assay type: functional, cell-based
Method in brief: (§3)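 MDA-MB-231 cells were exposed to DMSO or compound at several concentrations for 48 h, then lysed. Protein was measured by Bradford with a BSA standard. 40 μg total protein was run on SDS-PAGE and transferred to nitrocellulose, then blocked with 5% milk. Primary antibodies were applied overnight: Bcl-2 1:200, cleaved PARP 1:500, NF-κB 1:1000, Bax 1:1000, β-actin 1:2000. Detection was by ECL.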

SK-BR-3 [14] = experiment: Inhibition of colony formation in human SK-BR-3 cells after 2 weeks by crystal violet staining based assay; assay type: functional, cell-based; method in brief: as §1
MDA-MB-231 [15] = experiment: Antitumor activity against human MDA-MB-231 cells xenografted in nude mouse assessed as tumor growth inhibition at 10 to 15 mg/kg, ip daily for 10 days; assay type: functional, organism-based
Method in brief: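 Orthotopic model: female nude mice, 6–8 weeks old. MDA-MB-231 cells (1.0 × 10^6 in PBS) were injected into the no. 3 mammary fat pad, and mice were randomized into 4 groups. Once tumors reached 80–100 mm3, mice received 10 or 15 mg/kg daily by intraperitoneal injection in DMSO vehicle. Tumor volume (0.5 × L × W2) and body weight were measured daily. Mean ± SEM.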

MDA-MB-231 [16] = experiment: Induction of apoptosis in human MDA-MB-231 cells assessed as early apoptotic cells at 10 uM after 48 hrs by Annexin V-FITC/propidium iodide staining based flow cytometry (reference value: 1.85%); assay type: functional
MDA-MB-231 [17] = experiment: Induction of apoptosis in human MDA-MB-231 cells assessed as late apoptotic cells at 10 uM after 48 hrs by Annexin V-FITC/propidium iodide staining based flow cytometry (reference value: 6.3%); assay type: functional
MDA-MB-231 [18] = experiment: Induction of apoptosis in human MDA-MB-231 cells assessed as reduction in Bcl2 to Bax ratio at 1 to 20 uM after 48 hrs by Western blot analysis; assay type: functional, cell-based; method in brief: as §3
MDA-MB-231 [19] = experiment: Induction of apoptosis in human MDA-MB-231 cells assessed as early apoptotic cells at 20 uM after 48 hrs by Annexin V-FITC/propidium iodide staining based flow cytometry (reference value: 1.85%); assay type: functional
MCF7 [20] = experiment: Inhibition of colony formation in human MCF7 cells after 2 weeks by crystal violet staining based assay; assay type: functional, cell-based; method in brief: as §1
MDA-MB-231 [21] = experiment: Downregulation of NF-kB p65 protein expression in human MDA-MB-231 cells after 48 hrs by Western blot analysis; assay type: functional, cell-based; method in brief: as §3
SK-BR-3 [22] = experiment: Antiproliferative activity against human SK-BR-3 cells after 72 hrs by MTT assay; assay type: functional, cell-based; method in brief: as §2
MDA-MB-231 [23] = experiment: Induction of apoptosis in human MDA-MB-231 cells assessed as early apoptotic cells at 15 uM after 48 hrs by Annexin V-FITC/propidium iodide staining based flow cytometry (reference value: 1.85%); assay type: functional
MDA-MB-231 [24] = experiment: Induction of apoptosis in human MDA-MB-231 cells assessed as live cells at 10 uM after 48 hrs by Annexin V-FITC/propidium iodide staining based flow cytometry (reference value: 90.35%); assay type: functional
MDA-MB-231 [25] = experiment: Induction of apoptosis in human MDA-MB-231 cells assessed as early apoptotic cells at 5 uM after 48 hrs by Annexin V-FITC/propidium iodide staining based flow cytometry (reference value: 1.85%); assay type: functional
MDA-MB-231 [26] = experiment: Induction of apoptosis in human MDA-MB-231 cells assessed as dead cells at 5 uM after 48 hrs by Annexin V-FITC/propidium iodide staining based flow cytometry (reference value: 1.5%); assay type: functional
MDA-MB-231 [27] = experiment: Induction of apoptosis in human MDA-MB-231 cells assessed as late apoptotic cells at 15 uM after 48 hrs by Annexin V-FITC/propidium iodide staining based flow cytometry (reference value: 6.3%); assay type: functional
MDA-MB-231 [28] = experiment: Induction of apoptosis in human MDA-MB-231 cells assessed as live cells at 1 uM after 48 hrs by Annexin V-FITC/propidium iodide staining based flow cytometry (reference value: 90.35%); assay type: functional
MDA-MB-231 [29] = experiment: Induction of apoptosis in human MDA-MB-231 cells after 48 hrs by Annexin V-FITC/propidium iodide staining based flow cytometry; assay type: functional, cell-based
MCF7 [30] = experiment: Antiproliferative activity against human MCF7 cells after 72 hrs by MTT assay; assay type: functional, cell-based; method in brief: as §2
[31] = Glutathione reactivity in pH 7.4 deuterated phosphate buffer assessed as GSH adduct formation at 10 mg after 1 hr in presence of 1.5 to 2 equiv of GSH by HRMS analysis
MDA-MB-231 [32] = experiment: Induction of apoptosis in human MDA-MB-231 cells assessed as dead cells at 10 uM after 48 hrs by Annexin V-FITC/propidium iodide staining based flow cytometry (reference value: 1.5%); assay type: functional
[33] = Glutathione reactivity in pH 7.4 deuterated phosphate buffer assessed as reaction half life at 10 mg up to 120 mins in presence of 1.5 to 2 equiv of GSH by 1H NMR analysis; assay type: physicochemical; conditions: pH 7.4, 2 h
Method in brief: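 Glutathione (1.5–2 equiv) was incubated with compound at 37°C in DMSO-d6 mixed with sodium phosphate buffer in D2O, pH 7.4. Reactivity was monitored by 1H NMR.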

MDA-MB-231 [34] = experiment: Induction of apoptosis in human MDA-MB-231 cells assessed as late apoptotic cells at 20 uM after 48 hrs by Annexin V-FITC/propidium iodide staining based flow cytometry (reference value: 6.3%); assay type: functional

## C=CC(=O)N1CC12C(=O)[C@@]13[C@@H]4OC(C)(C)O[C@@]15OC[C@@]1([C@H]([C@@H]5O)C(C)(C)CC[C@@H]1O)[C@@H]3CC[C@H]42 (some centres not stated)
MDA-MB-231 [1]
  Activity: 50.35%
MDA-MB-231 [2]
  inhibition: Active
MDA-MB-231 [3]
  Activity: 2.05%
MDA-MB-231 [4]
  Activity: 87.95%
MDA-MB-231 [5]
  Activity: 70.25%
MDA-MB-468 [6]
  inhibition: Active
MDA-MB-231 [7]
  Activity: 6.05%
MDA-MB-231 [8]
  Activity: 6.7%
MDA-MB-231 [9]
  Activity: Dose-dependent effect
MDA-MB-231 [9]; MDA-MB-231, 72 h
  IC50: 8.32 µM
MDA-MB-231 [10]
  Activity: 1.95%
MDA-MB-231 [11]
  Activity: 2.5%
MCF-10A
  Activity: Non-Toxic
MDA-MB-468 [12]
  Activity: Dose-dependent effect
MDA-MB-231 [13]
  Activity: Dose-dependent effect
SK-BR-3 [14]
  inhibition: Active
MDA-MB-231 [15]
  TGI: Active
MDA-MB-231 [16]
  Activity: 5.45%
MDA-MB-231 [17]
  Activity: 12.75%
MDA-MB-231 [18]
  Activity: Active
MDA-MB-231 [19]
  Activity: 2.95%
MCF7 [20]
  inhibition: Active
MDA-MB-231 [21]
  Activity: Dose-dependent effect
SK-BR-3 [22]
  Activity: Dose-dependent effect
MDA-MB-231 [23]
  Activity: 5.2%
MDA-MB-231 [24]
  Activity: 79.05%
MDA-MB-231 [25]
  Activity: 3.6%
MDA-MB-231 [26]
  Activity: 1.75%
MDA-MB-231 [27]
  Activity: 21.6%
MDA-MB-231 [28]
  Activity: 89.5%
MDA-MB-231 [29]
  Activity: Dose-dependent effect
MCF7 [30]
  Activity: Dose-dependent effect
MCF7 [30]; MCF7, 72 h
  IC50: 9.39 µM
[31]
  Drug metabolism: Metabolite detected
MDA-MB-231 [32]
  Activity: 2.75%
[33]
  t1/2: 30 to 60 min
MDA-MB-231 [34]
  Activity: 44.65%
